Tests used:
[1] = test system: JNK activation in WT-ZAK-transfected HEK-293T cells; assay: Western blotting of phospho-JNK; type: cell-based, human; conditions: H2O2 1 mM, 30 min
Summary of the method: (§1)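 HEK-293T cells stably expressing FLAG-ZAK came from retroviral infection and hygromycin selection. They grew 24 h in DMEM/10% FBS, then were serum-starved 24 h and treated at 37 °C. Cells were sonicated in PBS with protease and phosphatase inhibitors. For blotting, 30 μg soluble lysate went on SDS-PAGE and nitrocellulose, blocked in 5% milk/TBST, with primary antibodies (1:2000, 16 h, 4 °C) and IRDye secondaries (1:10,000, 1 h). Read-out: infrared-scanned phospho-JNK, normalized.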

[2] = test system: JNK activation in C22A-ZAK-transfected HEK-293T cells; assay: Western blotting of phospho-JNK; type: cell-based, human; conditions: H2O2 1 mM, 30 min
Summary of the method: as §1

WT-ZAK and C22A-ZAK [3] = target: T1, WT-ZAK and C22A-ZAK (Homo sapiens, UniProt Q9NYL2); assay: gel-based ABPP, HNEyne labelling in proteomes; type: binding; conditions: 10 μM HNEyne, 1 hour, HEK-293T lysate
T1 sequence (Q9NYL2 1-455 isoform Q9NYL2-2, stated change not applied): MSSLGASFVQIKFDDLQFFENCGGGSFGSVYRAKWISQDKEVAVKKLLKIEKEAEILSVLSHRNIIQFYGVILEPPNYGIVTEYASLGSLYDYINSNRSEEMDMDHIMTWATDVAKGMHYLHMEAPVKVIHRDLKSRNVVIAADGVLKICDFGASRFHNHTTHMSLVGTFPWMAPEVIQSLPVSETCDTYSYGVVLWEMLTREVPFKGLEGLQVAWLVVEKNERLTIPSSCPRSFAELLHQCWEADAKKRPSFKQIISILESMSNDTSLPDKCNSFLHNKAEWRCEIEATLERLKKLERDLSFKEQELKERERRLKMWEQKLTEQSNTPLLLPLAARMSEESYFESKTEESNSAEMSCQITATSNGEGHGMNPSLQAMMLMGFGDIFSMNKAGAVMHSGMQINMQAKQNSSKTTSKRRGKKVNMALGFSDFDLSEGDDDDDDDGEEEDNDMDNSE

WT-ZAK and C22A-ZAK [4] = target: T1, WT-ZAK and C22A-ZAK; assay: gel-based ABPP, HNEyne labelling in living cells; type: cell-based; conditions: 5 μM HNEyne, 1 hour, 37°C

| SMILES | JNK activity after H2O2 [1] | JNK activity after H2O2 [2] | direct labeling of ZAK by HNEyne in vitro (WT-ZAK and C22A-ZAK [3]) | direct labeling of ZAK by HNEyne in living cells (WT-ZAK and C22A-ZAK [4]) |
| --- | --- | --- | --- | --- |
| OO [H2O2] | stimulated JNK activity | stimulated JNK activity | – | – |
| C#CCCCC(O)C=CC=O (stereo not shown) [HNEyne] | – | – | direct labeling of WT-, but not the C22A-ZAK mutant | direct labeling of WT-, but not the C22A-ZAK mutant |

Reference: PMC3901407 (Nature methods, 2013)
